Test results as given in ChEMBL document CHEMBL1133557, “Synthesis, SARs, and pharmacological characterization of 2-amino-3 or 6-fluorobicyclo[3.1.0]hexane-2,6-dicarboxylic acid derivatives as potent, selective, and orally active group II metabotropic glutamate receptor agonists” (J Med Chem, 2000).

What was measured:
[1] = target: T1, Metabotropic glutamate receptor 3 (Rattus norvegicus, UniProt P31422); test: Tested for binding affinity against Metabotropic glutamate receptor 3 in CHO cells using [3H]-7 as radioligand; type: cell-based
T1 sequence (P31422 whole entry): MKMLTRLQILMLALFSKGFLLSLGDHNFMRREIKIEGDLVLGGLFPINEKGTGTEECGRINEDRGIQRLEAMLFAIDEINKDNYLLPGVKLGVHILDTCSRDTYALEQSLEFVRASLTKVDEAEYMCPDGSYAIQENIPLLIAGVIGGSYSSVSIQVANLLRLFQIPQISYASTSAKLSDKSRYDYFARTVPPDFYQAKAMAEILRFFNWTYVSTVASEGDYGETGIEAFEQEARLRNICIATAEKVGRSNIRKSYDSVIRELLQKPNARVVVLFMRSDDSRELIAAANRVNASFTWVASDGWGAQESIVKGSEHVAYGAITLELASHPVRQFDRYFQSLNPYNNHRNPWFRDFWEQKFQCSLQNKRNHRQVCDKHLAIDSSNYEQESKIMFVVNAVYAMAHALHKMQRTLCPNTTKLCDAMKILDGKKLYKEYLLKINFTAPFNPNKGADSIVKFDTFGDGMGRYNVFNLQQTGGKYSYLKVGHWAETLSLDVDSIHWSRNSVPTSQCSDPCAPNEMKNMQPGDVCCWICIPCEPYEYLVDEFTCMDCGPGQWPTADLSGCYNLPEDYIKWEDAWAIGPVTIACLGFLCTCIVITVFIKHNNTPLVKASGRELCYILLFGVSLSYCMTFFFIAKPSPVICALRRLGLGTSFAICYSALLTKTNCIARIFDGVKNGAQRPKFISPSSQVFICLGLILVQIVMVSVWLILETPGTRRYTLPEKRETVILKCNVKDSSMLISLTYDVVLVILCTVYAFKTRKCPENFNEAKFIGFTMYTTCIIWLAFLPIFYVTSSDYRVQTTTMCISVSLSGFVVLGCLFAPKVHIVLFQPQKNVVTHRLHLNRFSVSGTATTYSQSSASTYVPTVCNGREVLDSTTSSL

[2] = target: T1, Metabotropic glutamate receptor 3; test: Agonist potency against cloned Metabotropic glutamate receptor 3; type: functional
[3] = target: T1, Metabotropic glutamate receptor 3; test: Antagonist activity against Metabotropic glutamate receptor 3 expressed in CHO cells was evaluated in presence of 30 uM glutamic acid; type: functional, cell-based
Summary of the method: (§1)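 mGluR2- or mGluR3-expressing CHO cells grown 2 days, then held 4-5 h in medium without glutamine. Cells were preincubated 20 min at 37 °C in PBS with 1 mM IBMX, then exposed for 15 min at 37 °C to 10 µM forskolin plus test agent with 30 µM glutamic acid present. Reaction stopped with ice-cold ethanol; cAMP measured by enzyme immunoassay.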

Rattus norvegicus [4] = test: Tested for mGluR agonist activity by measuring the PCP induced hyperactivity in rats at 3 mg/kg; type: functional
Summary of the method: (§2)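 Rats housed singly and acclimatized 60 min in activity-monitoring apparatus inside a sound-proof box. Oral dosing 180 min before PCP 5 mg/kg i.p.; locomotor counts recorded every 10 min for 120 min, n=6 per group. Total counts expressed as percent inhibition relative to vehicle (100%); ED50 derived; ANOVA plus Dunnett's test.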

Rattus norvegicus [5] = test: Tested for mGluR agonist activity by measuring the PCP induced head-weavings in rats at 100 ug/kg; type: functional
Summary of the method: (§3)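 Rats acclimatized individually at least 60 min. Compound given orally 60 min before PCP 7.5 mg/kg i.p. Head-weavings (slow side-to-side head movements) counted every 10 min for 30 min after PCP, n=6 per group. Percent inhibition versus vehicle total (100%); ED50 derived; ANOVA with Dunnett's test.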

Rattus norvegicus [6] = test: Tested for mGluR agonist activity by measuring the PCP induced head-weavings in rats at 1000 ug/kg; type: functional; summary of the method: as §3
Rattus norvegicus [7] = test: Tested for mGluR agonist activity by measuring the PCP induced head-weavings in rats at 300 ug/kg; type: functional; summary of the method: as §3
Rattus norvegicus [8] = test: (§4) Tested for mGluR agonist activity by measuring the PCP induced hyperactivity in rats at 10 mg/kg; type: functional; summary of the method: as §2
Rattus norvegicus [9] = test: Tested for % inhibition of PCP induced head-weavings in rats at 1000 ug/kg; type: functional; summary of the method: as §3
Rattus norvegicus [10] = test: Tested for % inhibition of PCP induced head-weavings in rats at 300 ug/kg; type: functional; summary of the method: as §3
Rattus norvegicus [11] = test: (§5) Effective dose to evaluate PCP induced hyper activity in rats after oral administration; type: functional; summary of the method: as §2
Rattus norvegicus [12] = test: (§6) Tested for mGluR agonist activity by measuring the PCP induced hyperactivity in rats at 30 mg/kg; type: functional; summary of the method: as §2
Rattus norvegicus [13] = test: (§7) Tested for % inhibition of PCP induced hyperactivity in rats at 10 mg/kg; type: functional; summary of the method: as §2
Rattus norvegicus [14] = test: (§8) Tested for % inhibition of PCP induced hyperactivity in rats at 30 mg/kg; type: functional; summary of the method: as §2
Rattus norvegicus [15] = test: Tested for % inhibition of PCP induced head-weavings in rats at 100 ug/kg; type: functional; summary of the method: as §3
Rattus norvegicus [16] = test: Tested for % inhibition of PCP induced hyperactivity in rats at 3 mg/kg; type: functional; summary of the method: as §2
Rattus norvegicus [17] = test: Effective dose to evaluate PCP induced head-weaving behavior in rats after oral administration; type: functional
Rattus norvegicus [18] = test: as §5; type: functional; remark: listed apart in the source
Rattus norvegicus [19] = test: as §7; type: functional; remark: listed apart in the source
Rattus norvegicus [20] = test: as §8; type: functional; remark: listed apart in the source
Rattus norvegicus [21] = test: as §4; type: functional; remark: listed apart in the source
Rattus norvegicus [22] = test: Tested for mGluR agonist activity by measuring the PCP induced hyperactivity in rats at 100 mg/kg; type: functional
Rattus norvegicus [23] = test: Tested for mGluR agonist activity by measuring the PCP induced hyperactivity in rats at […]; type: functional
Rattus norvegicus [24] = test: as §6; type: functional; remark: listed apart in the source
Rattus norvegicus [25] = test: Tested for % inhibition of PCP induced hyperactivity in rats at 100 mg/kg
Rattus norvegicus [26] = test: Tested for % inhibition of PCP induced head-weavings in rats at 10000 ug/kg
Rattus norvegicus [27] = test: Tested for mGluR agonist activity by measuring the head-weaving behavior in rats at 1000 ug/kg
[28] = target: T2, Metabotropic glutamate receptor 2 (Rattus norvegicus, UniProt P31421); test: Agonist activity against Metabotropic glutamate receptor 2 expressed in CHO cells was evaluated by measuring forskolin-induced cyclic AMP formation; type: functional, cell-based
T2 sequence (P31421 whole entry): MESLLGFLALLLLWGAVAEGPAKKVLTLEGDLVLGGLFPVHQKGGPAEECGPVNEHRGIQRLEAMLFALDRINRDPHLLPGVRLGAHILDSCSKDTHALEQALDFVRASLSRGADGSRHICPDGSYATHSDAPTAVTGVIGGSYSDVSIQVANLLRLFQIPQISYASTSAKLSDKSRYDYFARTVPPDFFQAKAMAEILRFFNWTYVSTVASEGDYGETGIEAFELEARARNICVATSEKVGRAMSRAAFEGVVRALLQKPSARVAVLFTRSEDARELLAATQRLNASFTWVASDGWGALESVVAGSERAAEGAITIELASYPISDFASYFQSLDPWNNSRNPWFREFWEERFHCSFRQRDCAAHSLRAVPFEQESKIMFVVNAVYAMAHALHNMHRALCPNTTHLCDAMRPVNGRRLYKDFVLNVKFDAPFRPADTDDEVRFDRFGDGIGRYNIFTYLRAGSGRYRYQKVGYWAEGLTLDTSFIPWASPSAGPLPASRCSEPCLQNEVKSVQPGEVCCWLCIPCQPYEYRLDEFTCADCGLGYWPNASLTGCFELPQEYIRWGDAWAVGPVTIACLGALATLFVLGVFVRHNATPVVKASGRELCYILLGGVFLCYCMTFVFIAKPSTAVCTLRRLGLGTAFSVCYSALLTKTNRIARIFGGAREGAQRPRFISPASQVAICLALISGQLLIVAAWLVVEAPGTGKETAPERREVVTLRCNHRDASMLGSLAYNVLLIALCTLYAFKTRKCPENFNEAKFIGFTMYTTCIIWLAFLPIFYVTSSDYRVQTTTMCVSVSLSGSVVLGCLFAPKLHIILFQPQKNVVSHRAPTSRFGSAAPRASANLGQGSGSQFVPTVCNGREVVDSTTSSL

[29] = target: T2, Metabotropic glutamate receptor 2; test: Antagonist activity against Metabotropic glutamate receptor 2 expressed in CHO cells was evaluated in presence of 30 uM glutamic acid; type: functional, cell-based; conditions: read-out: EC50 (the source's name)
[30] = target: T2, Metabotropic glutamate receptor 2; test: Antagonist activity against Metabotropic glutamate receptor 2 expressed in CHO cells was evaluated by measuring forskolin-induced cyclic AMP formation; type: functional, cell-based; summary of the method: as §1
[31] = target: T2, Metabotropic glutamate receptor 2; test: Tested for binding affinity against Metabotropic glutamate receptor 2 in CHO cells using [3H]-7 as radioligand; type: cell-based
Rattus norvegicus [32] = test: Tested for % inhibition of PCP induced head-weavings in rats at 0.1 ug/kg; type: functional; summary of the method: as §3
Rattus norvegicus [33] = test: Tested for % inhibition of PCP induced head-weavings in rats at 0.3 ug/kg; type: functional; summary of the method: as §3
Rattus norvegicus [34] = test: Tested for % inhibition of PCP induced hyperactivity in rats at 0.1 mg/kg; type: functional; summary of the method: as §2
Rattus norvegicus [35] = test: Tested for % inhibition of PCP induced hyperactivity in rats at 0.3 mg/kg; type: functional; summary of the method: as §2
Rattus norvegicus [36] = test: Tested for % inhibition of PCP induced hyperactivity in rats at 1 mg/kg; type: functional; summary of the method: as §2
Rattus norvegicus [37] = test: Tested for mGluR agonist activity by measuring the PCP induced head weaving behavior in rats at 0.03 ug/kg; type: functional; summary of the method: as §3
Rattus norvegicus [38] = test: Tested for mGluR agonist activity by measuring the PCP induced head weaving behavior in rats at 0.1 ug/kg; type: functional; summary of the method: as §3
Rattus norvegicus [39] = test: Tested for mGluR agonist activity by measuring the PCP induced head weaving behavior in rats at 0.3 ug/kg; type: functional; summary of the method: as §3
Rattus norvegicus [40] = test: Tested for mGluR agonist activity by measuring the PCP induced hyperactivity in rats at 0.3 mg/kg; type: functional; summary of the method: as §2
Rattus norvegicus [41] = test: Tested for mGluR agonist activity by measuring the PCP induced hyperactivity in rats at 1 mg/kg; type: functional; summary of the method: as §2
Rattus norvegicus [42] = test: Tested for mGluR agonist activity by measuring the PCP induced hyperactivity in rats at 0.1 mg/kg; type: functional; summary of the method: as §2
Rattus norvegicus [43] = test: Tested for % inhibition of PCP induced head-weavings in rats at 0.03 ug/kg; type: functional; summary of the method: as §3

N[C@]1(C(=O)O)[C@H]2[C@@H](C[C@@H]1F)[C@@H]2C(=O)O
Ki [1]: 0.0659 µM
EC50 [2]: 0.0454 µM
EC50 [3]: > 100 µM
Total counts (Rattus norvegicus [4]): 40600
Total counts (Rattus norvegicus [5]): 25.5
Total counts (Rattus norvegicus [6]): 7.5
Total counts (Rattus norvegicus [7]): 21
Total counts (Rattus norvegicus [8]): 11300
inhibition in vivo at 1 mg/kg (Rattus norvegicus [9]): 81%
inhibition in vivo at 0.3 mg/kg (Rattus norvegicus [10]): 47%
ED50 (Rattus norvegicus [11]): 5.1 mg/kg
Total counts (Rattus norvegicus [12]): 1850
inhibition in vivo at 10 mg/kg (Rattus norvegicus [13]): 79%
inhibition in vivo at 30 mg/kg (Rattus norvegicus [14]): 97%
inhibition in vivo at 0.1 mg/kg (Rattus norvegicus [15]): 35%
inhibition in vivo at 3 mg/kg (Rattus norvegicus [16]): 26%

N[C@@]1(C(=O)O)CC[C@H]2[C@H](C(=O)O)[C@H]21
Ki [1]: 0.0535 µM
EC50 [2]: 0.0628 µM
ED50 (Rattus norvegicus [17]): 3 mg/kg
ED50 (Rattus norvegicus [18]): > 100 mg/kg
inhibition in vivo at 10 mg/kg (Rattus norvegicus [19]): 37%
inhibition in vivo at 30 mg/kg (Rattus norvegicus [20]): 32%
Total counts (Rattus norvegicus [21]): 40600
Total counts (Rattus norvegicus [22]): 36000
Total counts (Rattus norvegicus [23]): 6.5
Total counts (Rattus norvegicus [24]): 43800
inhibition in vivo at 100 mg/kg (Rattus norvegicus [25]): 44%
Inhibition % (Rattus norvegicus [26]): 83%
Number of head-weavings (Rattus norvegicus [27]): 33

N[C@@]1(C(=O)O)CC(O)[C@@H]2[C@H]1[C@@]2(F)C(=O)O (mixture of isomers)
EC50 [28]: 0.021 µM
IC50 [29]: > 100 µM

N[C@@]1(C(=O)O)CC(=O)[C@@H]2[C@H]1[C@@]2(F)C(=O)O (racemic)
EC50 [28]: 0.00126 µM

N[C@]1(C(=O)O)[C@H]2[C@@H](CC1(F)F)[C@@H]2C(=O)O (racemic)
EC50 [28]: > 100 µM
IC50 [29]: 36.2 µM

N[C@@]1(C(=O)O)CC[C@@H]2[C@H]1[C@@]2(F)C(=O)O (racemic)
EC50 [28]: 0.0342 µM

C[C@]1(C(=O)O)[C@@H]2CC[C@@](N)(C(=O)O)[C@@H]21 (racemic)
EC50 [28]: > 100 µM
EC50 [30]: > 100 µM

N[C@@]1(C(=O)O)CC[C@@H]2[C@H]1[C@@]2(F)C(=O)O (stereo in doubt; (+)11)
EC50 [28]: 1.12 µM

N[C@@]1(C(=O)O)CC(=O)[C@@H]2[C@H]1[C@@]2(F)C(=O)O (stereo in doubt; (+)-14)
Ki [1]: 0.00362 µM
Ki [31]: 0.0033 µM
EC50 [2]: 0.00207 µM
EC50 [3]: > 100 µM
EC50 [28]: 0.00057 µM
IC50 [29]: > 100 µM
inhibition in vivo at 0.0001 mg/kg (Rattus norvegicus [32]): 52%
inhibition in vivo at 0.0003 mg/kg (Rattus norvegicus [33]): 86%
inhibition in vivo at 0.1 mg/kg (Rattus norvegicus [34]): 36%
inhibition in vivo at 0.3 mg/kg (Rattus norvegicus [35]): 54%
inhibition in vivo at 1 mg/kg (Rattus norvegicus [36]): 56%
Total counts (Rattus norvegicus [37]): 27.1
Total counts (Rattus norvegicus [38]): 16.2
Total counts (Rattus norvegicus [39]): 4.88
Total counts (Rattus norvegicus [40]): 27700
Total counts (Rattus norvegicus [4]): 7760
Total counts (Rattus norvegicus [41]): 26100
Total counts (Rattus norvegicus [42]): 38500
ED50 (Rattus norvegicus [11]): 0.3 mg/kg
inhibition in vivo at 3 mg/kg (Rattus norvegicus [16]): 87%
inhibition in vivo at 3e-05 mg/kg (Rattus norvegicus [43]): 21%

N[C@@]1(C(=O)O)CC[C@@H]2[C@H]1[C@@]2(F)C(=O)O (stereo in doubt; (-)-11)
Ki [1]: 0.0417 µM
Ki [31]: 0.0225 µM
EC50 [2]: 0.0809 µM
EC50 [3]: > 100 µM
EC50 [28]: 0.0166 µM
IC50 [29]: > 100 µM

N[C@@]1(C(=O)O)CC(=O)[C@@H]2[C@H]1[C@@]2(F)C(=O)O (stereo in doubt; (-)-14)
EC50 [28]: 0.0947 µM
